Measured values published in ChEMBL document CHEMBL1127862, “Nonpeptide angiotensin II receptor antagonists. Synthesis, in vitro activity, and molecular modeling studies of N-[(heterobiaryl)methyl] imidazoles” (J Med Chem, 1994).

What was measured:
Angiotensin II receptor = target: T1, Angiotensin II receptor (Rattus norvegicus, UniProt P29089+P25095+P35351); assay: Tested for the binding affinity using radioligand [125I]-Sar1 Ile8-AII in the rat adrenal capsular membranes (adrenal cortex); assay type: cell membranes
T1 sequence (P29089 whole entry): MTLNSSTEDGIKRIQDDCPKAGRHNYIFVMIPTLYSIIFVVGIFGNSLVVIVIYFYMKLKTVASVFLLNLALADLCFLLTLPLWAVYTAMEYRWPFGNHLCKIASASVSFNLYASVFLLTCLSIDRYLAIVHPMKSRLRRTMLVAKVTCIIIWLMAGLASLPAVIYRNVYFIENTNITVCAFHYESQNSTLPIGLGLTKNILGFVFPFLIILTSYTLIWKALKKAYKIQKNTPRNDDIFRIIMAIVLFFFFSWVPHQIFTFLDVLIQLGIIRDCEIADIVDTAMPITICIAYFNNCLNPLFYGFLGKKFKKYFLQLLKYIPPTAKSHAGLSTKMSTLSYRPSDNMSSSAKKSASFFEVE
T1 sequence (P25095 whole entry): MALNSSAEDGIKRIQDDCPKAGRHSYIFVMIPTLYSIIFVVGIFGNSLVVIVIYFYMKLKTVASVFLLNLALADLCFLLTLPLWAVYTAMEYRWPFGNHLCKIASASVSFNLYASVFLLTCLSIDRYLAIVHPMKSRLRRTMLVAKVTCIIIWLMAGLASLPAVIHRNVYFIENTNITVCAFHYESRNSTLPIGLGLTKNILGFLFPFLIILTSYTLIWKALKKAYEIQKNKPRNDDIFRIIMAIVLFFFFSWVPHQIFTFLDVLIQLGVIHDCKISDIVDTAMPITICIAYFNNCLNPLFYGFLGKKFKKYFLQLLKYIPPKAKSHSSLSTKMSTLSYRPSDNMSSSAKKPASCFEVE
T1 sequence (P35351 whole entry): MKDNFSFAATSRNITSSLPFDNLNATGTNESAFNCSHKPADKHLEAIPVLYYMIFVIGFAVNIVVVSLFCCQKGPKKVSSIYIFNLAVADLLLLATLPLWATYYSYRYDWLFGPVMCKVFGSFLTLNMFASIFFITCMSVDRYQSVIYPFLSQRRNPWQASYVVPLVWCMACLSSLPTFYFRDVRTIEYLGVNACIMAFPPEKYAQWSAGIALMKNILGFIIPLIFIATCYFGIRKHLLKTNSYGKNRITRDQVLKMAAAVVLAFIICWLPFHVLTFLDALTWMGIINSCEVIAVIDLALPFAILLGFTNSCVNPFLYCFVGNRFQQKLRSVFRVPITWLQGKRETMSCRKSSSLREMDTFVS
How it was run: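 Membranes from rat adrenal capsules, homogenized in 50 mM Tris-HCl, washed by repeated 50000g spins at 4 °C, resuspended in pH 7.4 sodium phosphate assay buffer with NaCl, EDTA, PMSF, protease inhibitors, BSA and bacitracin. Nonspecific binding defined with 1 uM unlabeled peptide. Bound label separated by vacuum filtration. Ki fitted from replicate curves.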

[1] = target: Angiotensin II receptor (Oryctolagus cuniculus); assay: Tested for the antagonism of AII-induced contraction in rabbit endothelium-denuded aorta strips

Row | Ki (Angiotensin II receptor) [µM] | pA2 [1] | Structure (SMILES)
1 | 14.5 | < 5 | CCCCc1nc(Cl)c(CO)n1Cc1ccc(-c2ccsc2C(=O)O)cc1
2 | > 10 | < 5 | CCCCc1nc(Cl)c(CO)n1Cc1ccc(-c2ccoc2C(=O)O)cc1
3 | > 10 | < 5 | CCCCc1nc(Cl)c(CO)n1Cc1ccc(-c2nc(C)sc2C(=O)O)cc1
4 | > 10 | 5.2 | CCCCc1nc(Cl)c(CO)n1Cc1ccc(-c2ccccc2C(=O)O)o1
5 | > 10 | 6 | CCCCc1nc(CO)c(Cl)n1Cc1ccc(-c2ccoc2C(=O)O)cc1

Continued, molecule first:

Row | Structure (SMILES) | Ki (Angiotensin II receptor) [µM] | pA2 [1]
6 | CCCCc1nc(CO)c(Cl)n1Cc1ccc(-c2ncccc2C(=O)O)cc1 | > 10 | < 5
7 | CCCCc1nc(Cl)c(CO)n1Cc1ccc(-c2cnccc2C(=O)O)cc1 | 6.7 | < 5
8 | CCCCc1nc(Cl)c(CO)n1Cc1ccc(-c2ncccc2C(=O)O)cc1 | 9.8 | < 5
9 | CCCCc1nc(CO)c(Cl)n1Cc1ccc(-c2cccnc2C(=O)O)cc1 | > 10 | < 5
10 | CCCCc1nc(CO)c(Cl)n1Cc1ccc(-c2nc(C)sc2C(=O)O)cc1 | > 10 | <= 5
11 | CCCCc1nc(Cl)c(CO)n1Cc1ccc(-c2cccnc2C(=O)O)cc1 | 3.3 | 6.1
12 | CCCCc1nc(Cl)c(CO)n1Cc1ccc(-c2ccccc2C(=O)O)s1 | > 10 | < 5
